Measurements as given in ChEMBL document CHEMBL1150145, “Antioxidative and cytotoxic compounds extracted from the sap of Rhus succedanea” (J Nat Prod, 2002).
≈ marks a conversion by molar mass, not a printed value. Calls of active or inactive are those of the source. The calls are words filed in the database; no cut-off is given here.

Key:
[1] = Antioxidant activity assessed as inhibition of peroxide formation using iron/ascorbate system; assay type: functional
Method in brief: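 Linoleic acid (100 mg) emulsified with Tween 20 in 50 mM Tris pH 7.4. Emulsion mixed with iron/ascorbate (30 µM FeCl3, 200 µM ascorbic acid, made daily) and methanolic compound, giving ca. 0, 1, 4, 10 ppm final. Tubes held on ice, then 37 °C for 5 and 30 min. Conjugated diene hydroperoxide read at 234 nm after MeOH dilution. BHT 2000 ppm control. Triplicates.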

HeLa = assay: Cytotoxicity against human HeLa cells after 72 hrs by acid phosphatase assay; assay type: functional, cell-based
Method in brief: (§1)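 Cells grown in DMEM with 10% FCS, penicillin and streptomycin at 37 °C, 5% CO2. Seeded at 2000 cells/well in 96-well plates and exposed to compound or left untreated for 72 h.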

Huh-7 = assay: Cytotoxicity against human HuH7 cells after 72 hrs by acid phosphatase assay; assay type: functional, cell-based; conditions: Huh-7, 72 h; method in brief: as §1
HCT-116 = assay: Cytotoxicity against human HCT116 cells after 72 hrs by acid phosphatase assay; assay type: functional, cell-based; conditions: HCT-116, 72 h; method in brief: as §1
LoVo = assay: Cytotoxicity against human LoVo cells after 72 hrs by acid phosphatase assay; assay type: functional, cell-based; method in brief: as §1
C6 = assay: Cytotoxicity against rat C6 cells after 72 hrs by acid phosphatase assay; assay type: functional, cell-based; conditions: C6, 72 h; method in brief: as §1

SMILES | Activity [1] | IC50 (HeLa) [µg/mL] | IC50 (Huh-7) [µg/mL] | IC50 (HCT-116) [µg/mL] | IC50 (LoVo) [µg/mL] | IC50 (C6) [µg/mL]
C/C=C/C=C/C/C=C\CCCCCCCCCc1cc(O)ccc1O | Active | 2.8 (≈ 8.17 µM) | 3.9 (≈ 11.4 µM) | 2 (≈ 5.84 µM) | 4.5 (≈ 13.1 µM) | 0.9 (≈ 2.63 µM)
CCC/C=C/C/C=C\CCCCCCCCCc1cc(O)ccc1O | Active | 4.6 (≈ 13.4 µM) | 6 (≈ 17.4 µM) | 3.5 (≈ 10.2 µM) | 5.6 (≈ 16.3 µM) | 1 (≈ 2.9 µM)
CCCCCC/C=C\CCCCCCCCCc1cc(O)ccc1O | Active | 4.7 (≈ 13.6 µM) | 6.4 (≈ 18.5 µM) | 3.4 (≈ 9.81 µM) | 2.9 (≈ 8.37 µM) | 1.1 (≈ 3.17 µM)
